Among the data in ChEMBL document CHEMBL1149324, “New steroidal dimers with antifungal and antiproliferative activity” (J Med Chem, 2004) are MIC and IC50 values, retold here.

Usually MIC stands for the lowest concentration found to suppress growth. As usually defined, the IC50 is the concentration that inhibits the measured activity by half.

Converted amounts (≈) assume the structure as drawn.

In test [1] the test system is Candida albicans. The test can be described thus: Minimum inhibitory concentration against Candida albicans. In kind it is functional. The method, boiled down:
(§1)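 Disk diffusion on YPG agar. Yeast suspension from 24 h YPG broth (C. albicans five isolates and Y. lipolytica at 28 °C, B. poitrasii at 37 °C) spread-plated. Filter disks carried a DMSO control or graded compound amounts from 1 mg/mL DMSO stock. Plates incubated 28 °C, 24 h. MIC taken as lowest concentration giving an inhibition zone; triplicate.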

The subject of test [2] is Benjaminiella. The test can be described thus: Minimum inhibitory concentration against Benjaminiella poitrassi. It counts as functional. In a few lines: as §1
Test [3] relates to Yarrowia lipolytica. The test can be described thus: Minimum inhibitory concentration against Yarrowia lipolytica. In kind it is functional. The method, boiled down: as §1
For test [4], the system named is HEp-2. The test can be described thus: Antiproliferative activity against HEp-2 cells. In kind it is functional, cell-based. To be noted: Homo sapiens. In a few lines: (§2)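 MEM with 10% heat-inactivated FBS at 37 °C, 5% CO2. Cells seeded at 15 000/well and adhered 24 h. Treated in triplicate for 72 h with 0, 0.1, 1.0 or 10 μM compound from DMSO stock. MTT 1 mg/mL for 4 h at 37 °C, formazan dissolved in 2-propanol, OD 570 nm (630 nm reference). DMSO-only cells set as 100% growth.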

Test [5] has as its system MCF7. The test can be described thus: In vitro antiproliferative activity against MCF-7 cells. In kind it is functional, cell-based. To be noted: Homo sapiens. In a few lines:
as §2

In the case of `C[C@H](CCC(=O)NCCNCCNC(=O)CC[C@H](C)[C@H]1CCC2C3C(C[C@@H](O)[C@@]21C)[C@@]1(C)CC[C@@H](O)CC1C[C@H]3O)[C@H]1CCC2C3C(C[C@@H](O)[C@@]21C)[C@@]1(C)CC[C@@H](O)CC1C[C@H]3O` (stereo partly drawn), the MIC in test [1], in test [2] and in test [3] was 0.0113 µM (≈ 0.01 µg/mL) each time.
Consider `C[C@H](CCC(=O)NCCNC(=O)CC[C@H](C)[C@H]1CCC2C3CCC4C[C@H](O)CC[C@]4(C)C3C[C@@H](O)[C@@]21C)[C@H]1CCC2C3CCC4C[C@H](O)CC[C@]4(C)C3C[C@@H](O)[C@@]21C` (stereo partly drawn), for which the half-maximal inhibitory concentration (IC50) in test [4] and in test [5] was 2200 nM throughout.
Turning to `C[C@@H]1C[C@@H]([C@H](O)CC2CC(=O)NC(=O)C2)C(=O)[C@@H](C)C1` [CYCLOHEXIMIDE], the values for the minimal inhibitory concentration (MIC) in test [1], in test [2] and in test [3] were greater than 0.9 µM, 0.071 µM (≈ 0.02 µg/mL) and 0.106 µM (≈ 0.0298 µg/mL), respectively.
